Source: ChEMBL document CHEMBL1154738, “Vascular disrupting activity of tubulin-binding 1,5-diaryl-1H-imidazoles” (J Med Chem, 2009)
Activity calls are given as the source filed them. The rule behind the calls is not given here.

Tests used:
HUVEC [1] = assay: Cytotoxicity against HUVEC after 1 hr by crystal violet staining; format: functional, cell-based, Homo sapiens
HUVEC [2] = assay: Vascular disrupting activity in HUVEC assessed as change in cell morphology with detachment form substrate after 1 hr by crystal violet staining-based inverted light microscopy; format: functional, Homo sapiens
Summary of the method: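 HUVEC treated for 1 h with compound; morphology (cell retraction, rounding, detachment from substrate) examined by light microscopy.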

HUVEC [3] = assay: Cytotoxicity against HUVEC after 72 hrs by crystal violet staining; format: functional, cell-based, Homo sapiens
[4] = Dissociation constant, pKa of the compound; format: physicochemical
HCT-15 = assay: Growth inhibition of human HCT15 cells after 3 days by crystal violet staining; format: functional; settings: HCT-15, 72 h
[5] = Growth inhibition of human NCI60 cells after 3 days by crystal violet staining; format: functional; settings: NCI60, 72 h
NCI-H460 = assay: Growth inhibition of human NCI-H460 cells after 3 days by crystal violet staining; format: functional; settings: NCI-H460, 72 h
HUVEC [6] = assay: Vascular disrupting activity in HUVEC assessed as disorganization of microtubule at 0.1 uM after 1 hr by FITC-onjugated DAPI staining-based immunofluorescence assay; format: functional, cell-based; settings: Homo sapiens
Summary of the method: (§1)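 HUVEC exposed to vehicle or compound (0.1-1 μM range) for 1 h, then tubulin cytoskeleton examined by immunofluorescence for microtubule disorganization and blebbing of rounded cells.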

HUVEC [7] = assay: Vascular disrupting activity in HUVEC assessed as appearance of blebbing morphology of rounded cells at 0.1 uM after 1 hr by FITC-onjugated DAPI staining-based immunofluorescence assay; format: functional, cell-based; settings: Homo sapiens; summary of the method: as §1
HUVEC [8] = assay: Vascular disrupting activity in HUVEC assessed as disruption of capillary-like structure formation on permissive matrix at 1 uM after 1 hr by microscopy; format: functional, cell-based; settings: Homo sapiens
Summary of the method: (§2)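 HUVEC seeded on 3D Matrigel form capillary-like cord networks by 24 h; compound then added to formed cords and images taken 1 h later to assess cord disruption and shortening.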

Mus musculus = assay: Vascular disrupting activity in C57BL/6N mouse assessed as rapid decrease in FGF2-induced vessel formation on permissive matrix at 20 m/kg, ip after 1 hr by FTC-conjugated staining based confocal microscopy; format: functional, organism-based
Summary of the method: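 Matrigel plug containing FGF-2 implanted in mice, vessels allowed to form over 7 days (plug without FGF-2 as negative control). Single ip dose given, then functional perfused vessels visualized 1 h later with FITC-isolectin B4 by confocal microscopy; at least three images per sample, n = 5.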

HUVEC [9] = assay: Vascular disrupting activity in HUVEC assessed as disorganization of microtubule after 1 hr by FITC-onjugated DAPI staining-based immunofluorescence assay; format: functional, cell-based; settings: Homo sapiens; summary of the method: as §1
MDA-MB-435 [10] = assay: Induction of necrosis in central region of human MDA-MB-435 cells exenografted in NCr nu/nu mouse at 80 mg/kg, ip administered as single dose measured after 24 hrs by haematoxylin/eosin staining-based histopathological analysis; format: functional, organism-based; design: dose 80 mg/kg
HUVEC [11] = assay: Vascular disrupting activity in HUVEC assessed as appearance of blebbing morphology of rounded cells after 1 hr by FITC-onjugated DAPI staining-based immunofluorescence assay; format: functional, cell-based; settings: Homo sapiens; summary of the method: as §1
HUVEC [12] = assay: Vascular disrupting activity in HUVEC assessed as disruption of capillary-like structure formation on permissive matrix at 0.1 uM after 1 hr by microscopy; format: functional, cell-based; settings: Homo sapiens; summary of the method: as §2
MDA-MB-435 [13] = assay: Induction of necrosis in central region of human MDA-MB-435 cells exenografted in NCr nu/nu mouse at 20 mg/kg, ip administered as single dose measured after 24 hrs by haematoxylin/eosin staining-based histopathological analysis; format: functional, organism-based; design: dose 20 mg/kg

SMILES	GI50 (HCT-15) [nM]	GI50 (NCI-H460) [nM]	IC50 (HUVEC [2]; huvec) [nM]	GI50 [5] [nM]	other results
COc1cc(-n2cncc2-c2ccc3ccccc3c2)cc(OC)c1OC [listing 1 of 3 here]	–	–	40	–	IC50 (HUVEC [1]; huvec): 2100 nM; IC50 (HUVEC [3]; huvec): 110 nM; pKa [4]: 5.58
COc1ccc(-c2cncn2-c2cc(OC)c(OC)c(OC)c2)cc1 [listing 1 of 2 here]	–	–	950	–	IC50 (HUVEC [1]; huvec): 20000 nM; IC50 (HUVEC [3]; huvec): 540 nM; pKa [4]: 6.82
COc1ccc(-c2nccn2-c2cc(OC)c(OC)c(OC)c2)cc1	1150	1580	–	4570	–
COc1cc(-n2ccnc2-c2ccc(N(C)C)cc2)cc(OC)c1OC	80	270	–	–	–
COc1cc(-n2cncc2-c2ccc(N(C)C)cc2)cc(OC)c1OC	36	79	–	–	–
COc1ccc(/C=C\c2cc(OC)c(OC)c(OC)c2)cc1O [COMBRETASTATIN A4]	< 10	< 10	–	100	Activity (HUVEC [6]): Active; IC50 (HUVEC [1]; Homo sapiens, HUVEC, 1 h): 400 nM; Activity (HUVEC [7]): Active; IC50 (HUVEC [2]; Homo sapiens, HUVEC, 1 h): 10 nM; IC50 (HUVEC [3]; Homo sapiens, HUVEC, 72 h): 5 nM
COc1ccc(-c2cncn2-c2cc(OC)c(OC)c(OC)c2)cc1F	< 10	< 10	–	39.8	IC50 (HUVEC [1]; Homo sapiens, HUVEC, 1 h): 17000 nM; IC50 (HUVEC [2]; Homo sapiens, HUVEC, 1 h): 17300 nM; IC50 (HUVEC [3]; Homo sapiens, HUVEC, 72 h): 450 nM
COc1cc(-n2cncc2-c2ccc3ccccc3c2)cc(OC)c1OC [listing 3 of 3 here]	–	–	–	–	Activity (HUVEC [8]): Active; Activity (Mus musculus): Active; Activity (HUVEC [9]): Dose-dependent effect; Activity (MDA-MB-435 [10]): Active; Activity (HUVEC [11]): Dose-dependent effect; Activity (HUVEC [12]): Active; Activity (MDA-MB-435 [13]): Active

Continued, in another order:

GI50 (HCT-15) [nM]	GI50 (NCI-H460) [nM]	SMILES	IC50 (HUVEC [2]; huvec) [nM]	GI50 [5] [nM]	other results
51	37	COc1cc(-n2ccnc2-c2ccc3ccccc3c2)cc(OC)c1OC	–	151	–
17	18	COc1cc(-n2cncc2-c2ccc3ccccc3c2)cc(OC)c1OC [listing 2 of 3 here]	41500	72.4	IC50 (HUVEC [1]; huvec): 28300 nM; IC50 (HUVEC [3]; huvec): 540 nM
170	363	COc1ccc(-c2cncn2-c2cc(OC)c(OC)c(OC)c2)cc1 [listing 2 of 2 here]	6530	257	IC50 (HUVEC [1]; Homo sapiens, HUVEC, 1 h): 36100 nM; IC50 (HUVEC [3]; Homo sapiens, HUVEC, 72 h): 600 nM
